Test results from ChEMBL document CHEMBL1129059, “Antitumor properties of some 2-[(dimethylamino)methyl]phenylgold(III) complexes” (J Med Chem, 1996).
Values joined by “and” are separate entries in the source; they are usually repeats but may differ in a detail not shown here. Equal entries are not always repeated.

How the values were obtained:
Mus musculus [1] = experiment: Compound was evaluated for antitumor activity (RTV) in HT1376 carcinoma Xenograft, at a dosage 12.5 mg/kg on day 21; assay type: functional, organism-based; parameters: dose 12.5 mg/kg
In short: (§1)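 HT1376 tumor fragments implanted subcutaneously in nude mice flanks; mice with established palpable tumors randomized into groups of 6 (controls 10). Compounds given intraperitoneally as suspensions in 0.5% carboxymethylcellulose in 0.9% saline, on days 0, 7, 14 and 21. Tumor dimensions on days 0, 7, 14, 21, 28. RTV = 100(mean tumor volume at assessment)/(mean start volume).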

Mus musculus [2] = experiment: Compound was evaluated for antitumor activity (RTV) in HT1376 carcinoma Xenograft, at a dosage 6.25 mg/kg on day 21; assay type: functional, organism-based; parameters: dose 6.25 mg/kg; in short: as §1
Mus musculus [3] = experiment: Compound was evaluated for antitumor activity (RTV) in HT1376 carcinoma Xenograft, at a dosage 6.25 mg/kg on day 7.; assay type: functional, organism-based; parameters: dose 6.25 mg/kg; in short: as §1
Mus musculus [4] = experiment: Compound was evaluated for antitumor activity (RTV) in PNX/109/TC carcinoma Xenograft, at a dosage 20 mg/kg on day 14; assay type: functional, organism-based; parameters: dose 20 mg/kg
In short: (§2)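 PXN/109/TC (CH1) ovarian tumor fragments implanted subcutaneously in nude mice flanks; established palpable tumors, groups of 6 (controls 10). Dosed intraperitoneally as suspension in arachis oil on days 0, 7, 14, 21. Tumors measured days 0, 7, 14, 21, 28. RTV = 100(mean tumor volume at assessment)/(mean start volume).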

Mus musculus [5] = experiment: Compound was evaluated for antitumor activity (RTV) in PNX/109/TC carcinoma Xenograft, at a dosage 20 mg/kg on day 28; assay type: functional, organism-based; parameters: dose 20 mg/kg; in short: as §2
Mus musculus [6] = experiment: Compound was evaluated for antitumor activity (T/C) in PNX/109/TC carcinoma Xenograft, at a dosage 5 mg/kg on day 14; assay type: functional, organism-based; parameters: dose 5 mg/kg
In short: (§3)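 PNX/109/TC (CH1) ovarian tumor fragments implanted subcutaneously in the flanks of nude mice. Once tumors were palpable, mice were randomized into 6 per treated group and 10 controls. Dosing was ip in arachis oil on days 0, 7, 14 and 21, at the MTD and two 2-fold dilutions, with tumor dimensions taken on days 0, 7, 14, 21 and 28. T/C is treated RTV over control RTV, with RTV relative to start volume.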

Mus musculus [7] = experiment: Compound was evaluated for antitumor activity (T/C) in PNX/109/TC carcinoma Xenograft, at a dosage 10 mg/kg on day 14; assay type: functional, organism-based; parameters: dose 10 mg/kg; in short: as §3
Mus musculus [8] = experiment: Compound was evaluated for antitumor activity (RTV) in HT1376 carcinoma Xenograft, at a dosage 6.25 mg/kg on day 28; assay type: functional, organism-based; parameters: dose 6.25 mg/kg; in short: as §1
Mus musculus [9] = experiment: Compound was evaluated for antitumor activity (T/C) in PNX/109/TC carcinoma Xenograft, at a dosage 10 mg/kg on day 21; assay type: functional, organism-based; parameters: dose 10 mg/kg; in short: as §3
Mus musculus [10] = experiment: Compound was evaluated for antitumor activity (RTV) in HT1376 carcinoma Xenograft, at a dosage 25 mg/kg on day 28; assay type: functional, organism-based; parameters: dose 25 mg/kg; in short: as §1
Mus musculus [11] = experiment: Compound was evaluated for antitumor activity (T/C) in HT1376 carcinoma Xenograft, at a dosage 12.5 mg/kg on day 14; assay type: functional, organism-based; parameters: dose 12.5 mg/kg
In short: (§4)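 Subcutaneous HT1376 xenografts in nude mice, 6 per treated group and 10 controls. Intraperitoneal dosing as suspensions in 0.5% carboxymethylcellulose/0.9% saline on days 0, 7, 14, 21; tumors measured weekly to day 28. T/C = RTV of treated group / RTV of untreated control group; significance by t-test at the 5% level.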

Mus musculus [12] = experiment: Compound was evaluated for antitumor activity (RTV) in HT1376 carcinoma Xenograft, at a dosage 12.5 mg/kg on day 28; assay type: functional, organism-based; parameters: dose 12.5 mg/kg; in short: as §1
Mus musculus [13] = experiment: Compound was evaluated for antitumor activity (RTV) in PNX/109/TC carcinoma Xenograft, at a dosage 20 mg/kg on day 7; assay type: functional, organism-based; parameters: dose 20 mg/kg; in short: as §2
Mus musculus [14] = experiment: Compound was evaluated for antitumor activity (T/C) in PNX/109/TC carcinoma Xenograft, at a dosage 5 mg/kg on day 21; assay type: functional, organism-based; parameters: dose 5 mg/kg; in short: as §3
Mus musculus [15] = experiment: Compound was evaluated for antitumor activity (T/C) in PNX/109/TC carcinoma Xenograft, at a dosage 20 mg/kg on day 21; assay type: functional, organism-based; parameters: dose 20 mg/kg; in short: as §3
Mus musculus [16] = experiment: Compound was evaluated for antitumor activity (T/C) in HT1376 carcinoma Xenograft, at a dosage 6.25 mg/kg on day 21; assay type: functional, organism-based; parameters: dose 6.25 mg/kg
In short: (§5)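 Nude mice carrying subcutaneous flank HT1376 fragments; treatment began once tumors were established and palpable, randomized into groups of 6 treated and 10 control mice. Dosing was ip as a suspension in 0.5% carboxymethylcellulose in 0.9% saline on days 0, 7, 14 and 21, at the MTD and two 2-fold dilutions. Tumors were measured on days 0-28. RTV = 100(mean volume at assessment)/(mean start volume); T/C = treated RTV/control RTV.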

Mus musculus [17] = experiment: Compound was evaluated for antitumor activity (T/C) in PNX/109/TC carcinoma Xenograft, at a dosage 20 mg/kg on day 7; assay type: functional, organism-based; parameters: dose 20 mg/kg; in short: as §3
[18] = Range is evaluated. (Highest IC50/Lowest IC50); assay type: functional
Mus musculus [19] = experiment: Compound was evaluated for antitumor activity (T/C) in HT1376 carcinoma Xenograft, at a dosage 12.5 mg/kg on day 21; assay type: functional, organism-based; parameters: dose 12.5 mg/kg; in short: as §4
Mus musculus [20] = experiment: Compound was evaluated for antitumor activity (RTV) in PNX/109/TC carcinoma Xenograft, at a dosage 5 mg/kg fon day 7; assay type: functional, organism-based; parameters: dose 5 mg/kg; in short: as §2
Mus musculus [21] = experiment: Compound was evaluated for antitumor activity (RTV) in PNX/109/TC carcinoma Xenograft, at a dosage 5 mg/kg on day 28; assay type: functional, organism-based; parameters: dose 5 mg/kg; in short: as §2
Mus musculus [22] = experiment: Compound was evaluated for antitumor activity (T/C) in PNX/109/TC carcinoma Xenograft, at a dosage 20 mg/kg on day 14; assay type: functional, organism-based; parameters: dose 20 mg/kg; in short: as §3
Mus musculus [23] = experiment: Compound was evaluated for antitumor activity (T/C) in HT1376 carcinoma Xenograft, at a dosage 12.5 mg/kg on day 7; assay type: functional, organism-based; parameters: dose 12.5 mg/kg; in short: as §4
Mus musculus [24] = experiment: Compound was evaluated for antitumor activity (RTV) in HT1376 carcinoma Xenograft, at a dosage 25 mg/kg on day 21; assay type: functional, organism-based; parameters: dose 25 mg/kg; in short: as §1
Mus musculus [25] = experiment: Compound was evaluated for antitumor activity (T/C) in PNX/109/TC carcinoma Xenograft, at a dosage 20 mg/kg on day 28; assay type: functional, organism-based; parameters: dose 20 mg/kg; in short: as §3
Mus musculus [26] = experiment: Compound was evaluated for antitumor activity (T/C) in PNX/109/TC carcinoma Xenograft, at a dosage 5 mg/kg on day 7; assay type: functional, organism-based; parameters: dose 5 mg/kg; in short: as §3
Mus musculus [27] = experiment: Compound was evaluated for antitumor activity (RTV) in PNX/109/TC carcinoma Xenograft, at a dosage 20 mg/kg on day 21; assay type: functional, organism-based; parameters: dose 20 mg/kg; in short: as §2
Mus musculus [28] = experiment: Compound was evaluated for antitumor activity (T/C) in PNX/109/TC carcinoma Xenograft, at a dosage 10 mg/kg on day 28; assay type: functional, organism-based; parameters: dose 10 mg/kg; in short: as §3
Mus musculus [29] = experiment: Compound was evaluated for antitumor activity (T/C) in HT1376 carcinoma Xenograft, at a dosage 6.25 mg/kg on day 7; assay type: functional, organism-based; parameters: dose 6.25 mg/kg; in short: as §5
Mus musculus [30] = experiment: Compound was evaluated for antitumor activity (RTV) in HT1376 carcinoma Xenograft, at a dosage 25 mg/kg on day 7; assay type: functional, organism-based; parameters: dose 25 mg/kg; in short: as §1
Mus musculus [31] = experiment: Compound was evaluated for antitumor activity (RTV) in PNX/109/TC carcinoma Xenograft, at a dosage 10 mg/kg on day 14; assay type: functional, organism-based; parameters: dose 10 mg/kg; in short: as §2
Mus musculus [32] = experiment: Compound was evaluated for antitumor activity (RTV) in PNX/109/TC carcinoma Xenograft, at a dosage 10 mg/kg on day 7; assay type: functional, organism-based; parameters: dose 10 mg/kg; in short: as §2
Mus musculus [33] = experiment: Compound was evaluated for antitumor activity (RTV) in PNX/109/TC carcinoma Xenograft, at a dosage 10 mg/kg on day 21; assay type: functional, organism-based; parameters: dose 10 mg/kg; in short: as §2

Substance “Acetato[2-(dimethylamino)methyl]phenyl-C,N]gold-(III)” has an RTV (Mus musculus [1]) of 682, an RTV (Mus musculus [2]) of 953 and an RTV (Mus musculus [3]) of 379. The RTV (Mus musculus [4]) was 200, the RTV (Mus musculus [5]) was 481 and the T/C (Mus musculus [6]) was 0.8. The T/C (Mus musculus [7]) was 0.9, the RTV (Mus musculus [8]) was 1670 and the T/C (Mus musculus [9]) was 1.03. It also gave an RTV (Mus musculus [10]) of 870, a T/C (Mus musculus [11]) of 0.98 and an RTV (Mus musculus [12]) of 1080. It also gave an RTV (Mus musculus [13]) of 173, a T/C (Mus musculus [14]) of 0.84 and a T/C (Mus musculus [15]) of 0.51. For the same substance, the T/C (Mus musculus [16]) was 1.07, the T/C (Mus musculus [17]) was 0.74 and the Range [18] was 21.6 and 31. The T/C (Mus musculus [19]) was 0.77, the RTV (Mus musculus [20]) was 160 and the RTV (Mus musculus [21]) was 673. For the same substance, the T/C (Mus musculus [22]) was 0.57, the T/C (Mus musculus [23]) was 0.77 and the RTV (Mus musculus [24]) was 671. It also gave a T/C (Mus musculus [25]) of 0.77, a T/C (Mus musculus [26]) of 0.69 and an RTV (Mus musculus [27]) of 258. It also gave a T/C (Mus musculus [28]) of 1.34, a T/C (Mus musculus [29]) of 1.37 and an RTV (Mus musculus [30]) of 258. The RTV (Mus musculus [31]) was 316, the RTV (Mus musculus [32]) was 173 and the RTV (Mus musculus [33]) was 515.
